In brackets after ≈: the same amount, converted by molar mass.
Legend:
[1] = target: T1, Glucose-dependent insulinotropic receptor (Homo sapiens, UniProt Q8TDV5); assay: Agonist activity at human GPR119 expressed in HEK293 cells assessed as increase in intracellular cAMP level after 60 mins by HTRF assay; type: functional, cell-based
T1 sequence (Q8TDV5 whole entry): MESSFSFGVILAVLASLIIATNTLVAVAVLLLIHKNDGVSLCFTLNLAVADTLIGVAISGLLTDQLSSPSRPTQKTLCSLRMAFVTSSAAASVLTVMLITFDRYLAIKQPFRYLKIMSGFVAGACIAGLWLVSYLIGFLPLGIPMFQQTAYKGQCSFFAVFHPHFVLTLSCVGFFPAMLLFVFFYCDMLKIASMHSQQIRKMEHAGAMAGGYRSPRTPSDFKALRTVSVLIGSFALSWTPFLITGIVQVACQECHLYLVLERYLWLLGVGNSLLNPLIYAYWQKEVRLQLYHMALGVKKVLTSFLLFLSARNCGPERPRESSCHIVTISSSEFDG
Method in brief: (§1)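 cAMP stimulation is also given as % control at the top concentration, relative to an internal agonist control set at 100% cAMP stimulation. EC50 values are means of at least 2 independent experiments, except for two compounds.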

[2] = target: T2, Glucose-dependent insulinotropic receptor (Homo sapiens) (UniProt Q8TDV5); assay: Agonist activity at human GPR119 expressed in HEK293 cells assessed as increase in intracellular cAMP level after 60 mins by HTRF assay relative to control; type: functional, cell-based
T2 sequence (whole entry): T1 sequence (Q8TDV5 whole entry)
Method in brief: (§2)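 EC50 values are means of at least 2 independent experiments, with a few single determinations. Maximal response is reported as the percentage of cAMP stimulation at the maximal dose tested, normalised to an internal agonist control set as 100%.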

[3] = target: T3, Glucose-dependent insulinotropic receptor (Mus musculus, UniProt Q7TQP3); assay: Agonist activity at mouse GPR119 expressed in CHO cells co-expressing Galpha15 assessed as increase in intracellular cAMP level after 60 mins by HTRF assay; type: functional, cell-based; method in brief: as §1
T3 sequence (Q7TQP3 whole entry): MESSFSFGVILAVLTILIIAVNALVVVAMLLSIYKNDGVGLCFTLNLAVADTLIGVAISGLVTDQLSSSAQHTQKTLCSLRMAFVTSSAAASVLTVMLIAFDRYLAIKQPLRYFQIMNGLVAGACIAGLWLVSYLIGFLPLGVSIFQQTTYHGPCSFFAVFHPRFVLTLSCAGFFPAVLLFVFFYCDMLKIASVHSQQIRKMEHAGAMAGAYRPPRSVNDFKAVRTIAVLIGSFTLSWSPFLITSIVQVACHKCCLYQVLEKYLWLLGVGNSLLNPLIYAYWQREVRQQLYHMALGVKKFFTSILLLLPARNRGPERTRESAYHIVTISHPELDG

[4] = target: T4, Glucose-dependent insulinotropic receptor (Mus musculus) (UniProt Q7TQP3); assay: Agonist activity at mouse GPR119 expressed in CHO cells co-expressing Galpha15 assessed as increase in intracellular cAMP level after 60 mins by HTRF assay relative to control; type: functional, cell-based; method in brief: as §2
T4 sequence (whole entry): T3 sequence (Q7TQP3 whole entry)

[5] = Kinetic solubility in fasted state simulated intestinal fluid at pH 6.5; type: physicochemical; details: read-out: Kinetic_solubility
[6] = target: Voltage-gated inwardly rectifying potassium channel KCNH2 (Homo sapiens, UniProt Q12809)
Sequence of Voltage-gated inwardly rectifying potassium channel KCNH2 (Q12809 whole entry): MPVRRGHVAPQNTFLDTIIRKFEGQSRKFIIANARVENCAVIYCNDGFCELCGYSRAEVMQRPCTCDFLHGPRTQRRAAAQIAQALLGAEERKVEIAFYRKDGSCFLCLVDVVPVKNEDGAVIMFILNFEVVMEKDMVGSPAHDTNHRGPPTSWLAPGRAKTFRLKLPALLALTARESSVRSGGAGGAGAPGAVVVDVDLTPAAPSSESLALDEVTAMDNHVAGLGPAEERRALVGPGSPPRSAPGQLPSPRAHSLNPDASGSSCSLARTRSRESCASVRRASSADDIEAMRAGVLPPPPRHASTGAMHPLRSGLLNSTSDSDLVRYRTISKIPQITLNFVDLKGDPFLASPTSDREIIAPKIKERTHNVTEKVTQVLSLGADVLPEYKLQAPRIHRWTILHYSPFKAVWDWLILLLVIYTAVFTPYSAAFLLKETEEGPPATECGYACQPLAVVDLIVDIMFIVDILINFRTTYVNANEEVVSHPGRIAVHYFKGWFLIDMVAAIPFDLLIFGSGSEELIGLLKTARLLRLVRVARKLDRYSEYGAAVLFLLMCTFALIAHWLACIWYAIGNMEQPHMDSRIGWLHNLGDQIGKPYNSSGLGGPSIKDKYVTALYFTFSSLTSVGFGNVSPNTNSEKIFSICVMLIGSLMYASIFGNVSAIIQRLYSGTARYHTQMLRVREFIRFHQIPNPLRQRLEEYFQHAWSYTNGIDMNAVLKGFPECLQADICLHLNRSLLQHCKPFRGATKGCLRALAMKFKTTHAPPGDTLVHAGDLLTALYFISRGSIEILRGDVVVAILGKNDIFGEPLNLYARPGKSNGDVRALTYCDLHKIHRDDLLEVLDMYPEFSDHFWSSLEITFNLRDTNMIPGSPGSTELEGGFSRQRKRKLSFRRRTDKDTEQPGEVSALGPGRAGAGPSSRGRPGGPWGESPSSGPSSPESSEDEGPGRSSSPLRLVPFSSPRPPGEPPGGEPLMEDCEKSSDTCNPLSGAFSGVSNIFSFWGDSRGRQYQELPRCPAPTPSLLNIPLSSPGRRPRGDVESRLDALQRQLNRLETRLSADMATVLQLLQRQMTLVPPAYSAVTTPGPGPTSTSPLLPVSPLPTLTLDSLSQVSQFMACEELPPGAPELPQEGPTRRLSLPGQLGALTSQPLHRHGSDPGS

[7] = Half life in Wistar Han rat at 0.5 mg/kg, iv by LC-MS/MS analysis; type: ADME, organism-based; details: in vivo

EC50 [1] [nM]	Activity [2] [%]	EC50 [3] [nM]	Activity [4] [%]	solubility kinetic [5] [µM]	half-life [7] [h]	Structure (SMILES)	IC50 [6] [nM]
9.4	112	5.1	133	83 (≈ 37.8 µg/mL)	–	O=C(Cc1ccc(OCC[C@@H]2C[C@@H]2C2CCN(c3ncc(Cl)cn3)CC2)nc1)N1CCC1	2100
0.8	82	0.5	93	97 (≈ 44.1 µg/mL)	4.7	O=C(Cc1ccc(OCC[C@@H]2C[C@@H]2C2CCN(c3ncc(Cl)cn3)CC2)cc1)N1CCC1	7400
1.8	104	1.5	91	22 (≈ 10 µg/mL)	–	O=C(Cc1ccc(OCC[C@@H]2C[C@@H]2C2CCN(c3ncc(Cl)cn3)CC2)cc1)NC1CC1	> 60000
0.7	82	1.6	90	152 (≈ 73.4 µg/mL)	1.9	COCc1cnc(N2CCC([C@H]3C[C@H]3CCOc3ccc(CC(=O)N4CCC4)c(F)c3)CC2)nc1	19000
0.2	106	0.4	146	137 (≈ 64.8 µg/mL)	6.9	O=C(Cc1ccc(OCC[C@@H]2C[C@@H]2C2CCN(c3ncc(Cl)cn3)CC2)cc1F)N1CCC1	3300
0.8	89	6.7	110	144 (≈ 70.4 µg/mL)	3.5	O=C(Cc1ccc(OCC[C@@H]2C[C@@H]2C2CCN(c3ncc(Cl)cn3)CC2)cc1F)N1CC(O)C1	–

Reference: ChEMBL document CHEMBL3994654, “Discovery of phenyl acetamides as potent and selective GPR119 agonists” (Bioorg Med Chem Lett, 2017)
